The subject of the series is MS2 coat protein. Briefly: apparent Kd, MS2 coat protein; higher = weaker binding; RNA-MaP array; FMN 200 µM where present. The essentials:
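Binding was read on Illumina sequencing-chip clusters where stalled E. coli RNA polymerase had transcribed each design. A titration of SNAP-549-labelled MS2 coat protein began at 0.7 or 1.5 nM and doubled to 3 µM, once without ligand and once with constant ligand, in 100 mM Tris-HCl pH 7.5, 80 mM KCl, 4 mM MgCl2, BSA, DTT, yeast tRNA and Tween-20. The apparent Kd is the median of filtered per-cluster binding-curve fits, based on green signal normalised to red-channel RNA signal and control-cluster median Fmax.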

Setting [1] is: designed as: ON switch for flavin mononucleotide, no ligand.
Setting [2] is: ligand present: flavin mononucleotide, designed as: ON switch for flavin mononucleotide.
Setting [3] is: designed as: OFF switch for flavin mononucleotide, no ligand.
The mark [4] stands for this setting: ligand present: flavin mononucleotide, designed as: OFF switch for flavin mononucleotide.

For orientation: apparent Kd means a dissociation constant that holds for the conditions of the assay.

For the sequence “UUGGACGUCGUAGGAUAUGUAGGAUAUUCCUACAUGAGGAUCACCCAUGUUGACAUGGAAGAAGGAAAGAAGGACGAUGUCCAU”, the “apparent Kd” value is 496 nM under setting [1] and 303 nM under setting [2].
Turning to “CUUUUAUUGGUCCAUUUUUUCAACAUGAGGAUCACCCAUGUGCAGGAUAUCGUGAUUAUUAUCAACGAGAAGGGCAGAUUCACG”, the “apparent Kd” value stood at 29 nM under setting [3] and 73.6 nM under setting [4].
For “ACAAAUGGAGGAUAUACAUGAGGAUCACCCAUGUAUAUCCUACAUAUGUGAUAAUAAUGUAGAAGGCCAUUUGA”, in that order: 11.6 nM and 11.4 nM.
Take “GGAUCGAAUGUGAGGAUAUGCUGGUCCUUGGAUCAGCAGAAGGCACAUGAGGAUCACCCAUGUCCAAGCGGUCC”: the “apparent Kd” value turned out to be 212 nM under setting [3] and 559 nM under setting [4].
In the same order, the values of “UUCCGGCAUGUAGGAUAUGGAUCCGAUUAGGAUUUAGAAGGACAUGAGGAUCACCCAUGUGCAUUUAAUUAGUCAUUACCGUUU” are 41.6 nM and 86.5 nM.
For “UAAAGUGUGGAGGAUAUGGACCGCGCUAGUGGUCCAGAAGGUCAAACAUGAGGAUCACCCAUGUCCCGUGAUUA”, in that order: 54.5 nM and 67.7 nM.
In the same order, the values of “AAGUGGUUUAUAUAUAUAGAAAUCAGAAGGCGUGACAUGAGGAUCACCCAUGUGUUCAGUCAUGACGAGGAUAUGACUAAUUGU” are 69.9 nM and 85.4 nM.
Turning to “UUGGACGUCGUAGGAUAUGUAGGAUAUUCCUACAUGAGGAUCACCCAUGUUGACAUGGAAGAAGGACAGCAGGACGAUGUCCAU”, the “apparent Kd” value by setting is: under setting [1], 690 nM; under setting [2], 12.9 nM.
In the case of “AACAUGUCAGGAUAUGCGAAGGCGUCUGACAGACGAGGCUAGCAGAAGGGACAUGAGGAUCACCCAUGUAAAAA”, the “apparent Kd” value was 98.9 nM under setting [3] and 129 nM under setting [4].
For “ACAUGAUAUGUAGGAUAUCACAACAUGAGUUUUAAAAUUGUAAUUUAGGAUUGAGAAGGACAUUUACAUGAGGAUCACCCAUGU”, in that order: 18.6 nM and 14.7 nM.
For “AUAUAGAUGGUCAGGAUAUGCUAGUGGUAACAGUAGCAGAAGGGACAUGAGGAUCACCCAUGUGGGUCCUGCUC”, in that order: 22.3 nM and 64 nM.
For the sequence “UGGUCCUAGGGAGGAUAUGGGAAGAUACAUGAGGAUCACCCAUGUUUAAGAAUGCCGAGAGGCAACUAGAAGGCCCUAGUACCU”, the “apparent Kd” value runs as follows: under setting [1], 439 nM; under setting [2], 20.6 nM.
As for “GGAUGACAAAGUCAUCCUCAACGGACAUGAGGAUCACCCAUGUAGGAUAUGCUACUCAAAGAGUAGCAGAAGGACAUGUGUCUU”, the “apparent Kd” value was 37.3 nM under setting [3] and 241 nM under setting [4].
As for “AGAUCACAUGAGGAUCACCCAUGUCAGGAUAUGAUACUAUGUACUUCGGUACAUAGUAUCAGAAGGGAUAUGAA”, the “apparent Kd” value came to 95.2 nM under setting [3] and 193 nM under setting [4].
Take “GGGCGUGAAGGAUAUACAUGAGGAUCACCCAUGUGGGAGGAGAAUGGUGAGGAGGCUGGUAGAAGGUCAGGAGG”: the “apparent Kd” value reads like this: under setting [3], 47.9 nM; under setting [4], 45.8 nM.
As to “CUGAUGUUAGGAUAUCAGGCGCCCGCCACUGGCAGGGCGCAUGAGAAGGGACAUGAGGAUCACCCAUGUAGUAA”, the “apparent Kd” value runs as follows: under setting [3], 27.5 nM; under setting [4], 46.1 nM.
In the same order, the values of “GAAAAGUAAGGAUAUGCACACAGUGAGGAAACUCACUGUGUGCAGAAGGUACAUGAGGAUCACCCAUGUUUCUC” are 38.1 nM and 187 nM.
For “AAAUUUUGUCAAGGAUAUGUAUAAUUGAGUUGAAAACAUGAGGAUCACCCAUGUAUAUGGUGGGAACAGAAGGUGAAUAAGUAA”, in that order: 195 nM and 151 nM.
As to “CAGCUGAAUGUGAGGAUAUUACGAGCUUCGGCUCGUGAGAAGGCACAUGAGGAUCACCCAUGUCUCAACAGCUG”, the “apparent Kd” value by setting is: under setting [3], 38.5 nM; under setting [4], 540 nM.
“AAAACAUGAGGAUCACCCAUGUAAAGAUCGGAAAGUUAGAGUGAGGAUAUACAAAAUUUUAUAUAGUAGAAGGCACUGGGUACA”: the “apparent Kd” value runs as follows: under setting [1], 34.6 nM; under setting [2], 33.5 nM.
In the same order, the values of “UCCCUAAGGCGGGCCGACCAUACAUGAGGAUCACCCAUGUCGAGAAGGUGCUCACGGGUGGGUGGCAAGGAUAUCGGGUCGGAU” are 78.8 nM and 40.5 nM.
For “UUGGAGUACGUAGGAUAUGUAGGAUAUUCCUACAUGAGGAUCACCCAUGUAUGCAUGGAAGAAGGACAGAAGGACGUGCUCCAU”, in that order: 219 nM and 16 nM.
Consider “UAUAUAUAGUAAGGAUAUGUAUAUUUUUUAUAAACAGAAGGUACUGACAUGAGGAUCACCCAUGUUUUAGUGUGGGCAUGUAGA”, for which the “apparent Kd” value by setting is: under setting [3], 79.3 nM; under setting [4], 122 nM.
With “AGCUACGUUUCGUAGCAGUGUCAUCGAGAAGGCCUCAUAACAUGAGGAUCACCCAUGUUUGCAUGGGAGGAUAUCGAUGAUACA”, the “apparent Kd” value under setting [1] was 206 nM and the “apparent Kd” value under setting [2] is 56.4 nM.

These data come from the EternaBench riboswitch data.
